From ChEMBL document CHEMBL1122160, “Structure--activity relationships of nogalamycin analogues” (1982)

Columns and labels:
[1] = tested on: L1210; assay: Micromolar concentration required to inhibit the growth of L1210 cells by 50% was determined; type: functional; settings: Mus musculus, read-out: ID50 (the source's name)
[2] = tested on: L1210; assay: Micromolar concentration required to inhibit the growth of L1210 cells by 90% was determined; type: functional, Mus musculus
[3] = tested on: Mus musculus; assay: […] percent increase in life span of mice injected intraperitoneally with P-388 leukemia after administration (50 mg/kg)/day; type: functional
In short: (§1)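 P-388 leukemia cells (10^6) implanted intraperitoneally in mice on day 0, following a standard National Cancer Institute protocol. Drug was given daily on days 1-9, or on days 1, 5 and 9 for some analogues. Dose level is as in each line.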

[4] = tested on: Mus musculus; assay: Tested for antitumor activity in vivo and the weight change in grams for the tumor in mouse was determined; type: functional
In short: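 Mice received 10^6 P-388 leukemia cells intraperitoneally on day 0, following the standard NCI protocol. Drug was injected daily on days 1-9, or only on days 1, 5 and 9 for certain analogues.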

[5] = tested on: Mus musculus; assay: […] percent increase in life span of mice injected intraperitoneally with P-388 leukemia after administration (1.25 mg/kg)/day; type: functional; in short: as §1
[6] = tested on: Mus musculus; assay: […] percent increase in life span of mice injected intraperitoneally with P-388 leukemia after administration (8 mg/kg)/day; type: functional; in short: as §1
[7] = tested on: Mus musculus; assay: […] percent increase in life span of mice injected intraperitoneally with P-388 leukemia after administration (33 mg/kg)/day; type: functional; in short: as §1
[8] = tested on: Mus musculus; assay: […] percent increase in life span of mice injected intraperitoneally with P-388 leukemia after administration (12.5 mg/kg)/day; type: functional; in short: as §1
[9] = tested on: Mus musculus; assay: […] percent increase in life span of mice injected intraperitoneally with P-388 leukemia after administration (20 mg/kg)/day; type: functional; in short: as §1
[10] = tested on: Mus musculus; assay: […] percent increase in life span of mice injected intraperitoneally with P-388 leukemia after administration (5 mg/kg)/day; type: functional; in short: as §1
[11] = tested on: Mus musculus; assay: In vivo percent increase in life span of mice injected intraperitoneally with P-388 leukemia after administration (25 mg/kg)/day
[12] = tested on: Mus musculus; assay: […] percent increase in life span of mice injected intraperitoneally with P-388 leukemia after administration (10 mg/kg)/day; type: functional; in short: as §1
[13] = tested on: Mus musculus; assay: […] percent increase in life span of mice injected intraperitoneally with P-388 leukemia after administration (1 mg/kg)/day; type: functional; in short: as §1
[14] = tested on: Mus musculus; assay: […] percent increase in life span of mice injected intraperitoneally with P-388 leukemia after administration (100 mg/kg)/day; type: functional; in short: as §1
[15] = tested on: Mus musculus; assay: […] percent increase in life span of mice injected intraperitoneally with P-388 leukemia after administration (16 mg/kg)/day; type: functional; in short: as §1
[16] = tested on: Mus musculus; assay: […] percent increase in life span of mice injected intraperitoneally with P-388 leukemia after administration (400 mg/kg)/day; type: functional; in short: as §1
[17] = tested on: Mus musculus; assay: […] percent increase in life span of mice injected intraperitoneally with P-388 leukemia after administration (6.25 mg/kg)/day; type: functional; in short: as §1
[18] = tested on: Mus musculus; assay: […] percent increase in life span of mice injected intraperitoneally with P-388 leukemia after administration (40 mg/kg)/day; type: functional; in short: as §1

Structure (SMILES) | IC50 [1] [nM] | ID90 [2] [µM] | Weight change [4] [g] | further results
COC1CC(C)(O)Cc2cc3c(c(O)c21)C(=O)c1c(O)cc2c(c1C3=O)OC1OC2(C)C(O)C(N(C)C=O)C1O (stereo not given) | 4300 | >5 | – | –
COC1C(C)OC(OC2CC(C)(O)Cc3cc4c(c(O)c32)C(=O)c2c(O)cc3c(c2C4=O)OC2OC3(C)C(OC(C)=O)C(N(C)C)C2OC(C)=O)C(OC)C1(C)OC (stereo not given) | 76 | 0.21 | -0.6 | ILS [3]: 41%
CNC1C(O)C2Oc3c(cc(O)c4c3C(=O)c3cc5c(c(O)c3C4=O)C(OC)CC(C)(O)C5)C(C)(O2)C1O (stereo not given) | 380 | 0.11 | -1.3 | ILS [5]: 73%
CSC1CC(C)(O)Cc2cc3c(c(O)c21)C(=O)c1c(O)cc2c(c1C3=O)OC1OC2(C)C(O)C(N(C)C)C1O (stereo not given) | 130 | 0.34 | -3.1 | ILS [6]: 37%
CNC1C(O)C2Oc3c(cc(O)c4c3C(=O)c3cc5c(c(O)c3C4=O)C(OC3OC(C)C(OC)C(C)(OC)C3OC)CC(C)(O)C5)C(C)(O2)C1O (stereo not given) | 880 | >1 | -0.6 | ILS [7]: 24%
COC1CC(C)(O)Cc2cc3c(c(O)c21)C(=O)c1c(O)cc2c(c1C3=O)OC1OC2(C)C(O)C(N(C)C)C1O (stereo not given) | 61 | 0.13 | -0.4 | ILS [8]: 197%
COC1C(C)OC(OC2CC(C)(O)Cc3cc4c(c(OC(C)=O)c32)C(=O)c2c(O)cc3c(c2C4=O)OC2OC3(C)C(OC(C)=O)C(N(C)C)C2OC(C)=O)C(OC)C1(C)OC (stereo not given) | 17 | 0.041 | -0.1 | ILS [9]: 37%
COC1C(C)OC(OC2CC(C)(O)Cc3cc4c(c(O)c32)C(=O)c2c(O)cc3c(c2C4=O)OC2OC3(C)C(O)C(N(C)C)C2O)C(OC)C1(C)OC (stereo not given) | 180 | 0.27 | -0.2 | ILS [10]: 93%
COC(=O)C1c2cc3c(c(O)c2C(OC2OC(C)C(OC)C(C)(OC)C2OC)CC1(C)O)C(=O)c1c(O)cc2c(c1C3=O)OC1OC2(C)C(O)C(N(C)C=O)C1O (stereo not given) | > 1000 | >1 | -0.1 | ILS [11]: 12%
C#CCOC1CC(C)(O)Cc2cc3c(c(O)c21)C(=O)c1c(O)cc2c(c1C3=O)OC1OC2(C)C(O)C(N(C)C)C1O (stereo not given) | 150 | 0.32 | -0.7 | ILS [12]: 41%
COC(=O)[C@@H]1c2cc3c(c(O)c2[C@@H](O[C@@H]2O[C@@H](C)[C@H](OC)[C@@](C)(OC)[C@H]2OC)C[C@]1(C)O)C(=O)c1c(O)cc2c(c1C3=O)O[C@H]1O[C@@]2(C)[C@@H](O)[C@@H](N(C)C)[C@@H]1O | 78 | 0.18 | -0.5 | ILS [13]: 49%
CN(C)C1C(O)C2Oc3c(cc(O)c4c3C(=O)c3cc5c(c(O)c3C4=O)CCC(C)(O)C5)C(C)(O2)C1O (stereo not given) | 940 | 1.76 | -1.2 | ILS [14]: 21%
CNC1C(O)C2Oc3c(cc(O)c4c3C(=O)c3cc5c(c(O)c3C4=O)C(OC3OC(C)C(OC)C(C)(OC)C3OC)CC(C)(O)C5C(=O)OC)C(C)(O2)C1O (stereo not given) | 360 | 0.9 | -0.5 | ILS [11]: 59%
CN(C)C1C(O)C2Oc3c(cc(O)c4c3C(=O)c3cc5c(c(O)c3C4=O)C(OCCBr)CC(C)(O)C5)C(C)(O2)C1O (stereo not given) | 24 | 0.071 | -1.3 | ILS [15]: 60%
COC(=O)C1c2cc3c(c(O)c2CCC1(C)O)C(=O)c1c(O)cc2c(c1C3=O)OC1OC2(C)C(O)C(N(C)C)C1O (stereo not given) | 580 | 1.51 | -0.7 | ILS [3]: 27%
CN(C)C1C(O)C2Oc3c(cc(O)c4c3C(=O)c3cc5c(c(O)c3C4=O)C(N=[N+]=[N-])CC(C)(O)C5)C(C)(O2)C1O (stereo not given) | 830 | 1.76 | -0.3 | ILS [10]: 33%
COc1c2c(cc3c1C(OC)CC(C)(O)C3)C(=O)c1c3c(cc(O)c1C2=O)C1(C)OC(O3)C(O)C(N(C)C)C1O (stereo not given) | 4500 | 9.7 | 0.6 | ILS [9]: 25%
CN(C)C1C(O)C2Oc3c(cc(O)c4c3C(=O)c3cc5c(c(O)c3C4=O)CCC(C)(O)C5C(=O)O)C(C)(O2)C1O (stereo not given) | 5600 | 14.5 | 0.2 | ILS [16]: -4%
COC(=O)C1c2cc3c(c(O)c2C(OC2OC(C)C(OC)C(C)(OC)C2OC)CC1(C)O)C(=O)c1c(O)cc2c(c1C3=O)OC1OC2(C)C(OC(C)=O)C(N(C)C)C1OC(C)=O (stereo not given) | 69 | 0.185 | -0.3 | ILS [17]: 3%
COCCNC1CC(C)(O)Cc2cc3c(c(O)c21)C(=O)c1c(O)cc2c(c1C3=O)OC1OC2(C)C(O)C(N(C)C)C1O (stereo not given) | 1040 | 2.91 | 0.2 | ILS [18]: 40%
C=CCOC1CC(C)(O)Cc2cc3c(c(O)c21)C(=O)c1c(O)cc2c(c1C3=O)OC1OC2(C)C(O)C(N(C)C)C1O (stereo not given) | 180 | 0.53 | 0.3 | ILS [10]: 25%
COC1C(C)OC(OC2CC(C)(O)Cc3cc4c(c(O)c32)C(=O)c2c(O)cc3c(c2C4=O)OC2OC3(C)C(O)C(N(C)C=O)C2O)C(OC)C1(C)OC (stereo not given) | > 1000 | >1 | 0.1 | ILS [3]: 0%
CN(C)C1C(O)C2Oc3c(cc(O)c4c3C(=O)c3cc5c(c(O)c3C4=O)C(N)CC(C)(O)C5)C(C)(O2)C1O (stereo not given) | 970 | 2 | 0.2 | ILS [18]: 47%
